Only some compounds are listed: those with a hit (about 2.3% of all), similar ones and a draw of the others.
TRPC4 agonist = opens the mouse TRPC4 cation channel | HEK293 TRPC4beta/mu-opioid, Fluo4 calcium fluorescence; hits give high values | B-score at 10 µM | 310,000 tested, 0.49% active | Q9QUQ5;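 active = B-score above 5 SD of library B-scores, and initial fluorescence ratio not above library mean plus 5 SD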;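 also: positive B-score marks a calcium rise read as TRPC4 activation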
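Material: TRPC4beta and mu-opioid receptor HEK293 stable cells | Incubation: 45 min room-temperature Fluo4 loading, 110 s read | Detection: Kinetic Fluo4 calcium fluorescence | Measure: Integrated baseline-normalised fluorescence ratio, converted to per-well B score | Benchmarks: Low control buffer alone, high control maximal DAMGO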
TRPC6 activator = mouse TRPC6 channel activation | 310,000 tested, 0.13% active | HEK293-TRPC6 membrane potential dye fluorescence; hits give high values | AID 2550 | B-score at 10 µM | Q61143;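 active = B-score of the integrated fluorescence ratio above library mean plus 3 SD, and starting fluorescence ratio within library mean plus 5 SD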;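 also: higher score means more depolarization so channel activation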
TRPC4 block = inhibitors of mouse TRPC4 channel; HEK293 TRPC4beta/mu-opioid, DAMGO-evoked Fluo4 calcium flux; hits give low values; B-score at 10 µM; 300,000 tested, 0.39% active; AID 2247;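 active = B-score over 3 SD under the library average, no early fluorescence shift, positive overall ratio signal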
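System: stable TRPC4beta/mu-opioid receptor HEK293 cells; Dosing: single-point compound dosing; Measured by: Fluo4 Ca2+ flux fluorescence; Read-out basis: per-well B score of integrated baseline-normalized Fluo4 ratio.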
TRPC6 inhibitor = blocks the mouse TRPC6 cation channel | 310,000 tested, 1.1% active | Q61143 | B-score at 10 µM | HEK293-TRPC6, membrane potential dye, ACh-evoked depolarization; hits give low values | AID 2553;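 active = B-score under library mean minus 3 SD, initial fluorescence not abnormally high, positive integrated signal ratio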;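 also: B-score derived from integrated fluorescence ratio over the kinetic read; more negative B-score means stronger inhibition of depolarization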
TRPC4 PAM = TRPC4 (mouse) allosteric potentiation | B-score at 10 µM | 310,000 tested, 0.42% active | HEK293 TRPC4beta/mu-opioid, DAMGO EC20, Fluo-4 Ca2+ flux; hits give high values | Q9QUQ5 | AID 2227;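 active = B-score of calcium response area above 5 SD of library B-scores, with initial fluorescence ratio within 5 SD of library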
Each line names hits and unclear results; the compound was inactive in the other large screens.

CCn1c(N2CCN(C(=O)Nc3ccc(F)cc3)CC2)nc2ccccc21	TRPC4 agonist 118
CC(=O)NC(CC(=O)N1CCCC1)c1ccccc1 (stereo not given)	none
COc1ccc(OC)c(Cc2nnc(CCC(=O)NC3CCCCC3)o2)c1	none
CCc1nc(CN2CCCC(C(=O)c3ccc4c5c(cccc35)CC4)C2)c(C)[nH]1 (stereo not given)	TRPC4 agonist 116
Cc1ccccc1C(=O)Nc1ccnn1C1CCN(C(C)Cc2ccccc2F)CC1 (stereo not given)	none
CCc1ccc(C(=O)N2CCN(c3ccc(NC(=O)c4cccnc4)cc3)CC2)cc1	none
CN(c1cccc(NC(=O)c2ccc(N(C)S(=O)(=O)c3ccccc3)cc2)c1)S(C)(=O)=O	TRPC4 PAM 11
CC(COc1ccccc1Cc1ccccc1)N1CCCCC1 (stereo not given)	TRPC4 agonist 67, TRPC6 activator 11.8
Cc1ccccc1CNS(=O)(=O)c1csc(C(N)=O)c1	none
CN1CCN(NC(=O)CN(C)S(=O)(=O)c2cc(Cl)ccc2Cl)CC1	TRPC4 agonist 84
CCOC(=O)C1(CCOc2ccccc2)CCN(Cc2ccc(OC)c(O)c2)CC1	TRPC4 agonist 84
CCCn1c(=O)c(C(=O)NCC2CCCO2)c(O)c2ccccc21 (stereo not given)	TRPC4 PAM 16
CCOC(=O)c1cc2c(=O)n3ccccc3nc2n(Cc2ccco2)c1=NC(=O)c1cccnc1	TRPC4 PAM 11
Cc1ccc(OCC(=O)NNC(=S)NC(=O)C(C)(C)C)c(Br)c1	TRPC4 agonist 235
Cc1ccc(NC(=O)CN2CCc3ccccc3C2)cc1S(=O)(=O)N1CCOCC1	TRPC4 agonist 70, TRPC4 block -9
Cc1ccc(CNC(=O)c2ccc(N3CCC4(CC3)CC(c3ccccc3)=NO4)c(NC(=O)c3ccc(Cl)c([N+](=O)[O-])c3)c2)cc1	none
CCN(CCCc1ccccc1)CCCc1ccccc1	none
O=C(NCC1CC1)c1cc(-c2ccccc2)nn1CC1CC(c2cccc([N+](=O)[O-])c2)=NO1 (stereo not given)	none
CCN(CC)CCOC(=O)C1(c2ccccc2)CCOCC1	TRPC4 agonist 60
CC1CCN(CCNC(=O)C2CCCN(S(=O)(=O)c3cccc4nsnc34)C2)CC1 (stereo not given)	TRPC4 PAM 12
CCn1cc(CNC(=O)C2CCC(=O)N(Cc3ccc(Cl)cc3)C2)cn1 (stereo not given)	none
COC(=O)c1sc(-c2ccc(Cl)cc2)cc1NC(=O)c1ccccc1C(=O)O	none
COc1cc(NC(C)CCCN)c2ncccc2c1 (stereo not given)	TRPC4 agonist 181
CCN1CCN(c2nc(C)c3c(n2)CC(C)CC3=O)CC1 (stereo not given)	TRPC4 PAM 15
Cc1ccc(-c2c[n+](CC(=O)Nc3nc(-c4ccc(F)cc4)cs3)c3n2CCC3)cc1	TRPC4 block -6
O=S(=O)(Cc1ccccc1)N1CCC(c2nc(-c3cccs3)no2)CC1	TRPC4 PAM 17
O=C1/C(=C/c2ccccc2Cl)SC(=S)N1CCCC(=O)N(CCO)c1ccccc1	TRPC4 block -6
O=C(Nc1ccccc1)N1CCCC(c2nc(-c3cccs3)no2)C1 (stereo not given)	TRPC4 agonist 47
O=C(O)CCC(=O)N1CCN(c2nc3ccccc3s2)CC1	TRPC4 PAM 20
CCN1CCN(c2ccc(S(=O)(=O)N3CCOCC3)cc2NC(=O)c2cc(Cl)nc3ccccc23)CC1	TRPC4 agonist 47
CN(C)C1(CNC(=O)CC(NC(=O)c2ccccc2Cl)c2ccccc2)CCCCC1 (stereo not given)	TRPC4 agonist 44, TRPC4 block -7
COc1ccc(-c2n[nH]c(C)c2-c2ccc(Cl)cc2)c(O)c1	none
COc1ccc(C(=O)C2CCCN(Cc3ccc(Sc4nncn4C)o3)C2)cc1F (stereo not given)	TRPC4 agonist 131
N=C(N)SCc1ccc(O)c([N+](=O)[O-])c1	none
CCOC(=O)Cn1c(=O)oc2cc(S(=O)(=O)Nc3ccc(F)cc3)ccc21	TRPC4 agonist 47
CCOC(=O)c1cc2c(=O)n3ccccc3nc2n(C(C)C)c1=NC(=O)c1ccco1	none
Clc1ccccc1Cc1noc(CN2CCCCC2c2ccccn2)n1 (stereo not given)	none
C=CCN(CC(O)c1cccc([N+](=O)[O-])c1)C(C)CCc1ccccc1 (stereo not given)	TRPC4 block -5
CCOCCCn1cnc2c(c1=O)c1nc3ccccc3nc1n2-c1ccc(C)cc1	TRPC4 block -8
O=C(Nc1ccc(Cl)cc1)N1CCC(c2nc(-c3cccs3)no2)CC1	TRPC4 agonist 137
CCCCCCCNC(=O)C1(CC2CC(c3ccc(Cl)cc3)=NO2)CCN(C(=O)OC(C)(C)C)CC1 (stereo not given)	none
COc1ccc(N(CC(C)C)S(=O)(=O)c2nnc(NC(=O)c3ccco3)s2)cc1	none
CCCCN(C)CCNC(=O)CCn1nc(-c2ccc(Cl)cc2)ccc1=O	TRPC4 agonist 64, TRPC4 PAM 11
CCOC(=O)N1CCN(S(=O)(=O)c2ccc(C(=O)NNc3nc4c(C)cc(C)cc4s3)cc2)CC1	TRPC4 PAM 10
CCCCOc1ccc(CSC(CC(=O)O)C(=O)O)cc1 (stereo not given)	none
OC(CNCC1CCCO1)Cn1c2ccc(Cl)cc2c2cc(Cl)ccc21 (stereo not given)	none
CC(=O)c1ccc(N2CCN(C(=O)c3ccc(Cn4c(=S)[nH]c5ccc(N6CCOCC6)cc5c4=O)cc3)CC2)cc1	TRPC4 PAM 14
CCc1noc(C)c1C(=O)N1CCN(S(=O)(=O)c2ccc(Cl)s2)CC1	none
O=C(CSc1nc2ccccc2c(=O)n1Cc1ccccc1)Nc1ccc(Br)cc1C(=O)O	none
Cc1ccc(C(=O)NNC(=O)CCC(=O)NCc2ccccc2)cc1Br	none
COc1ccccc1N1CCN(c2ncc(C(=O)N3CCN(c4cccc(Cl)c4)CC3)c3ccccc23)CC1	TRPC4 PAM 21
O=C(COc1ccccc1Br)Nc1ccc2c(c1)OCCCO2	none
C=CCOc1ccc(CN(C)Cc2nc3cc(C(F)(F)F)ccc3c(=O)[nH]2)cc1	TRPC4 PAM 15
CC(C)(C)c1ccc(OCCNCc2ccccc2)cc1	none
CCCCc1ccc(NC(=O)CSc2nc(=O)n(CCCN3CCOCC3)c3c2CCC3)cc1	none
Cc1nnsc1C(=O)N/N=C/c1ccccc1	none
NS(=O)(=O)c1ccc(CCNC(=O)c2ccc(NC3=NC4CS(=O)(=O)CC4S3)cc2)cc1 (stereo not given)	none
CCCN(CCO)CCCc1ccccc1	TRPC4 PAM 11
Cn1c(/C=N/c2nc3ccccc3[nH]2)nc2ccccc21	none
O=C(O)C[C@H]1c2ccc(C(F)(F)F)cc2S(=O)(=O)N1Cc1ccccc1	none (no result: TRPC4 block)
O=C(NC1CCCCC1)N1CCN(C(c2ccccc2)c2ccccc2)CC1	TRPC4 block -6
COc1ccc(C(C)=O)cc1CN(c1ccccc1OC)S(=O)(=O)c1cccs1	none
O=C1CC(O)(C(F)(F)F)Oc2c1ccc1ccccc21 (stereo not given)	TRPC4 agonist 142
CN1CCN(CCCNC(=O)c2cc3c(-c4ccc(Cl)cc4)nn(C)c3s2)CC1	TRPC4 PAM 11

Compound activity (PubChem)
